From PubChem
Efflux pump mplx: inhibitors of Candida antifungal efflux pumps expressed in yeast | S. cerevisiae Candida pump triplex, Nile Red efflux | inhibition, % at 10 µM | hit rate 0.44% among 330,000;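 active means plate passing quality check with inhibition over a set limit, or well fluorescence over plate mean plus 4 SD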;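 further: Nile Red retained in pooled yeast measured as flow cytometry median fluorescence; 0% = buffer negative control and 100% = Enniatin B positive control; higher means more Nile Red kept so more efflux inhibition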
IDE act: activators of human insulin-degrading enzyme in cells | P14735 | hit rate 0.073% among 340,000 | HEK cells, FAbeta-B cleavage, fluorescence polarization; 0% vehicle, 100% cell-free pure enzyme wells | activation, % at 5.96 µM;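 active means activation above the mean of all tested compounds plus 3 SD, set per screening campaign, cut at about 17% in these data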
Target sequence (P14735 whole entry, looked up): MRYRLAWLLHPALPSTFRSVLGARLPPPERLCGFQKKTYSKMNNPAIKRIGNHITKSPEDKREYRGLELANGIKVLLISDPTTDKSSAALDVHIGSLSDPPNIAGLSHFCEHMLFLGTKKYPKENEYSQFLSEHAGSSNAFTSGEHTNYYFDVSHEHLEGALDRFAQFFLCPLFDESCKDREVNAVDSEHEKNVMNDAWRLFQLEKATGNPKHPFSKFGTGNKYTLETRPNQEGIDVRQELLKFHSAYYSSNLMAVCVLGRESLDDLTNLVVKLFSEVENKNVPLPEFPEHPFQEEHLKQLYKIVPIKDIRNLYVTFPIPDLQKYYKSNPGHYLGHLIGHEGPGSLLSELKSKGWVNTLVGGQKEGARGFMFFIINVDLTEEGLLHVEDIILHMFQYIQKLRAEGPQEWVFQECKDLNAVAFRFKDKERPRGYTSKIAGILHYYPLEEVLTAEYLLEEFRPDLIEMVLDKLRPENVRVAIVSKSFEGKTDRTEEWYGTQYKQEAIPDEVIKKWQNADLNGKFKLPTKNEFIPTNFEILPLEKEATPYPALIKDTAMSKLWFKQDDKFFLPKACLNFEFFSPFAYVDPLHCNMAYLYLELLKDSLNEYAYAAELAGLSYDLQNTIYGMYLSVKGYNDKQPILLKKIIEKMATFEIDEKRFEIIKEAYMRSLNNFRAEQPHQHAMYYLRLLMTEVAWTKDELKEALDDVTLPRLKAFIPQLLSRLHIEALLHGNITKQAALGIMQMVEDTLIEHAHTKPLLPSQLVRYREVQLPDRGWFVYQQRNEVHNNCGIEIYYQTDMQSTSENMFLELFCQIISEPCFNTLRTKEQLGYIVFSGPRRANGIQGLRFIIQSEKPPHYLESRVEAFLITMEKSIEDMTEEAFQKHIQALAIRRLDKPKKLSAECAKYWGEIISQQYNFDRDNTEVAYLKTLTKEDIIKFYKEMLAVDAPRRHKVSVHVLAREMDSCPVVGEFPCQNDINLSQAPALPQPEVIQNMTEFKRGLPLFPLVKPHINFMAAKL
Yeast superoxide: lowers age-related superoxide in aged yeast cells | S. cerevisiae aged cells, superoxide DHE fluorescence; hits give low values | hit rate 0.18% among 330,000 | superoxide response (% of plate mean), % at 10 µM | AID 2690;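 active means superoxide response under a set limit, about three screen SD below normal, cut at about 65% in these data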;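 further: yeast aged for seven days with compound at 30 °C before DHE staining; 100% = average MFI of all compound-treated wells on the plate with controls excluded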
HDAC3 inh: human HDAC3 inhibition; inhibition, % at 8.3 µM; recombinant HDAC3, fluorogenic peptide/trypsin coupled, fluorescence; hit rate 0.15% among 320,000; in the data active means inhibition above about 26%, passing the limit was not always enough
Tb MetRS inh: Trypanosoma brucei MetRS inhibition. purified T. brucei MetRS, ATP depletion, Kinase-Glo luminescence. inhibition, % at 11.9 µM. hit rate 0.4% among 360,000;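 active means inhibition above a per-plate cutoff of the control wells' mean inhibition plus 3 SD, cut at about 5.5% in these data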;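 further: 0% = DMSO wells median and 100% = median of wells with control inhibitor compound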
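Test system – parasite MetRS enzyme · Reagent – substrates ATP, L-methionine and bulk Escherichia coli tRNA · Doses – 11.9 µM compound single dose, 0.9% DMSO · Times – 15 min enzyme-compound preincubation, 2 h reaction, 10 min detection, 25 °C · Signal – Kinase-Glo luminescence, ATP depletion format · Controls – DMSO-only wells as low control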
IDE cell inh: cellular human IDE inhibition | AID 434962 | hit rate 0.41% among 320,000 | P14735 | HEK cells, FAbetaB cleavage, fluorescence polarization | inhibition, % at 5.59 µM;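 active means percent inhibition above the average of all tested compounds plus 3 SD, set per screening campaign, cut at about 16% in these data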;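 further: IDE supplied by intact live HEK cells; FP after avidin binding of uncleaved biotin substrate so inhibition keeps polarization high; 0% = DMSO wells and 100% = 60 µM reference IDE inhibitor Ii1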
Numbers without * were called inactive. This is a sample that favours compounds with a hit; in the whole collection about 1.4% have one here.

How did CN(C)CCNc1ncnc2c1ncn2[C@H]1CN(Cc2cccnc2)C[C@@H](CO)O1 do in these assays?
Tb MetRS inh: 0

Results for O=c1ccc2cc3c([nH]c4ccc(Br)cc43)oc-2c1O ?
Efflux pump mplx: 0; IDE act: -22; Yeast superoxide: 81; HDAC3 inh: 38*; Tb MetRS inh: 3; IDE cell inh: 10

How did COc1ccc2c(c1)c1nnc(SCC(=O)N3C(C)CCCC3C)nc1n2C (stereo unspecified) do in these assays?
Efflux pump mplx: 0; IDE act: 4; Yeast superoxide: 111; HDAC3 inh: -2; Tb MetRS inh: -1; IDE cell inh: 1

What do the screens show for `CCC/C=C(\CCC)C(NS(=O)(=O)c1ccc(C(F)(F)F)cc1)c1ccccc1` (stereo unspecified)?
Efflux pump mplx: 0; Yeast superoxide: 97; HDAC3 inh: 27*; IDE cell inh: -1

How did O=C(Nc1cccc(OC(F)(F)F)c1)c1cccc2c(-c3cccnc3)coc12 do in these assays?
Tb MetRS inh: 0

What do the screens show for `O=C(O)c1ccc(N/N=C/c2ccc(-c3cccc(Cl)c3)o2)cc1`?
Efflux pump mplx: 0; IDE act: 1; Yeast superoxide: 87; HDAC3 inh: -24; Tb MetRS inh: 1; IDE cell inh: 6

Results for Cc1c(-c2ccc(O)cc2)nc2nc(-c3ccccc3)c(-c3ccccc3)nn12 ?
Efflux pump mplx: 0; Yeast superoxide: 120; HDAC3 inh: -6; IDE cell inh: 92*

What do the screens show for `O=C(COc1ccccc1Cl)Nc1ccccc1C(=O)N1CCCCC1`?
Efflux pump mplx: 0; IDE act: 1; Yeast superoxide: 92; HDAC3 inh: -7; Tb MetRS inh: 0; IDE cell inh: 3

Results for CNC[C@@H](CC1CCCCC1)NC[C@H](CC(C)C)NCCc1cccc(C(F)(F)F)c1 ?
IDE act: 21*; HDAC3 inh: -15; Tb MetRS inh: 0; IDE cell inh: 3

How did NC(=O)Nc1ccc(Nc2ccccc2)cc1 do in these assays?
Efflux pump mplx: 0; IDE act: 2; Yeast superoxide: 89; HDAC3 inh: 5; Tb MetRS inh: -1; IDE cell inh: 7

Results for COc1ccc(S(=O)(=O)N(C(C)=O)c2ccc3oc(=O)sc3c2)cc1 ?
Efflux pump mplx: 0; IDE act: -19; Yeast superoxide: 104; HDAC3 inh: -4; Tb MetRS inh: 0; IDE cell inh: 25*

How did Cc1c(Cl)cccc1N=C1NC(=O)CS1 do in these assays?
Tb MetRS inh: 0

What do the screens show for `COC(=O)C1=C(C)N(Cc2ccccc2)C(=NCc2cccc(Cl)c2)N[C@H]1c1cccc(F)c1`?
Efflux pump mplx: 0; IDE act: 18*; Yeast superoxide: 91; HDAC3 inh: 5; Tb MetRS inh: 0; IDE cell inh: 3

How did Cc1ccc(S(=O)(=O)ON2C(=O)c3ccccc3C2=O)c(C)c1 do in these assays?
Efflux pump mplx: 0; IDE act: -1; Yeast superoxide: 82; HDAC3 inh: 59*; Tb MetRS inh: 1; IDE cell inh: 4

How did O=C(NCC1CCCN1S(=O)(=O)c1cccs1)C(=O)Nc1ccc(F)cc1 (stereo unspecified) do in these assays?
Efflux pump mplx: 0; IDE act: -1; Yeast superoxide: 101; HDAC3 inh: -6; Tb MetRS inh: 0; IDE cell inh: 3

How did O=C(COc1ncnc2ccccc12)Nc1ccccc1[N+](=O)[O-] do in these assays?
Efflux pump mplx: 0; IDE act: -1; Yeast superoxide: 147; HDAC3 inh: 5; Tb MetRS inh: 0; IDE cell inh: 1

How did Cc1ccc(S(=O)(=O)N2CCOCC2)cc1C(=O)Nc1ccc(-c2cn3ccsc3n2)cc1 do in these assays?
Efflux pump mplx: 0; IDE act: -15; Yeast superoxide: 92; HDAC3 inh: 13; Tb MetRS inh: 1; IDE cell inh: 20*

Results for COc1cc(/C=C(\C#N)c2nn(CCO)c(N)c2C#N)cc(OC)c1OC ?
Efflux pump mplx: 0; IDE act: 3; Yeast superoxide: 92; HDAC3 inh: 7; Tb MetRS inh: 0; IDE cell inh: 2

What do the screens show for `CCOC(=O)/C(C#N)=C/c1cn(CCOc2ccc(OC)cc2)c2ccccc12`?
Efflux pump mplx: 0; IDE act: -2; Yeast superoxide: 102; HDAC3 inh: 0; Tb MetRS inh: 0; IDE cell inh: 1

Results for CC(=O)Nc1ccc2c(c1)nc1n2CCN(C2CCCCC2)C1 ?
IDE act: 5; Tb MetRS inh: -1

What do the screens show for `CCOC(=O)c1ccc(OC(=O)CCCCCN=C(N)N)cc1`?
Efflux pump mplx: 0; IDE act: 4; Yeast superoxide: 93; HDAC3 inh: 93*; Tb MetRS inh: 0; IDE cell inh: -4

Results for Cc1noc(/C=C/N(C)C)c1S(=O)(=O)N1CCN(c2ccccc2)CC1 ?
Efflux pump mplx: 0; IDE act: -8; Yeast superoxide: 84; HDAC3 inh: 1; Tb MetRS inh: 0; IDE cell inh: 4

What do the screens show for `COc1ccc([N+](=O)[O-])c(O)c1C(C)=O`?
IDE act: 4; Tb MetRS inh: 0

Results for O=C(Nc1ccccc1)[C@@H]1CC=C[C@@H]2CCN(Cc3ccc(Cl)c(Cl)c3)C(=O)[C@@H]21 ?
Efflux pump mplx: 0; IDE act: -1; Yeast superoxide: 103; HDAC3 inh: -1; Tb MetRS inh: 0; IDE cell inh: 0

What do the screens show for `CN(C)c1ccc(/C=C/c2cc[n+]([O-])cc2)cc1`?
Efflux pump mplx: 0; Yeast superoxide: 94; HDAC3 inh: 11; IDE cell inh: 22*

What do the screens show for `COc1ccccc1NS(=O)(=O)c1ccc2oc(SCC(C)=O)nc2c1`?
Efflux pump mplx: 0; IDE act: 7; Yeast superoxide: 94; HDAC3 inh: 42*; Tb MetRS inh: 0; IDE cell inh: 3

How did Cc1cc2c(=O)n(Cc3ccco3)c(SCC(=O)c3ccc(Cl)s3)nc2s1 do in these assays?
Efflux pump mplx: 0; IDE act: 8; Yeast superoxide: 112; HDAC3 inh: 27*; Tb MetRS inh: 0; IDE cell inh: -1

Results for CCOC(=O)[C@H]1[C@H]2COc3ccc(C)cc3[C@@H]2N2C(=O)c3cc(F)c(F)cc3NC(=O)[C@@]12C ?
IDE act: 2; HDAC3 inh: -1; Tb MetRS inh: 0; IDE cell inh: -1

Results for COc1ccc(C(=O)n2nnc3ccccc32)cc1Br ?
Efflux pump mplx: 0; IDE act: 2; Yeast superoxide: 106; HDAC3 inh: 96*; Tb MetRS inh: 0; IDE cell inh: -4
